# ChEMBL document CHEMBL1141617, “Synthesis and evaluation of antitumoral activity of ester and amide derivatives of 2-arylamino-6-trifluoromethyl-3-pyridinecarboxylic acids” (2008)
# How the values were obtained:
# Type in all cases: functional
# [1] = system: NCI-H522; assay: Growth inhibition of human NCI-H522 cells; details: for TGI: read-out: Log TGI (converted)
# Outline: (§1)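 NCI 60 human tumour cell line panel grown in RPMI1640 with 5% fetal calf serum and 2 mM L-glutamine. Cells seeded at a density set by each line's growth characteristics and preincubated 24 h. Compounds added in DMSO at 10^-4 to 10^-8 M (five 10-fold dilutions) and left 48 h continuously. Growth read by sulforhodamine B protein stain. GI50 is the molar concentration giving 50% net growth inhibition.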
# [2] = system: HL-60; assay: Growth inhibition of human HL60 cells; details: for TGI: read-out: Log TGI (converted); outline: as §1
# [3] = system: CCRF-CEM; assay: Growth inhibition of human CCRF-CEM cells; outline: as §1
# [4] = system: KM12; assay: Growth inhibition of human KM12 cells; outline: as §1
# [5] = system: PC-3; assay: Growth inhibition of human PC3 cells; outline: as §1
# [6] = system: IGROV-1; assay: Growth inhibition of human IGROV1 cells; outline: as §1
# [7] = system: T47D; assay: Growth inhibition of human T47D cells; details: for TGI: read-out: Log TGI (converted); outline: as §1
# [8] = system: HCC 2998; assay: Growth inhibition of human HCC2998 cells; details: for TGI: read-out: Log TGI (converted); outline: as §1
# [9] = Growth inhibition of human H23 cells; details: NCI-H23; outline: as §1
# [10] = system: OVCAR-3; assay: Growth inhibition of human OVCAR-3 cells; outline: as §1
# [11] = system: UACC-62; assay: Growth inhibition of human UACC62 cells; outline: as §1
# [12] = system: MDA-MB-231; assay: Growth inhibition of human MDA-MB-231 cells; details: for TGI: read-out: Log TGI (converted); outline: as §1
# [13] = system: LOX IMVI; assay: Growth inhibition of human LOXIMVI cells; details: for TGI: read-out: Log TGI (converted); outline: as §1
# [14] = system: HOP-92; assay: Growth inhibition of human HOP92 cells; details: for TGI: read-out: Log TGI (converted); outline: as §1
# [15] = system: SK-OV-3; assay: Growth inhibition of human SKOV3 cells; outline: as §1
# [16] = system: MOLT-4; assay: Growth inhibition of human MOLT4 cells; details: for TGI: read-out: Log TGI (converted); outline: as §1
# [17] = system: SR; assay: Growth inhibition of human SR cells; details: for TGI: read-out: Log TGI (converted); outline: as §1
# [18] = system: HCT-116; assay: Growth inhibition of human HCT116 cells; outline: as §1
# [19] = system: ACHN; assay: Growth inhibition of human ACHN cells; outline: as §1
# [20] = system: SK-MEL-5; assay: Growth inhibition of human SK-MEL5 cells; details: for TGI: read-out: Log TGI (converted); outline: as §1
# [21] = system: SNB-75; assay: Growth inhibition of human SNB75 cells; outline: as §1
# [22] = system: OVCAR-4; assay: Growth inhibition of human OVCAR4 cells; outline: as §1
# [23] = system: EKVX; assay: Growth inhibition of human EKVX cells; outline: as §1
# [24] = system: A498; assay: Growth inhibition of human A498 cells; details: for TGI: read-out: Log TGI (converted); outline: as §1
# [25] = system: CAKI-1; assay: Growth inhibition of human CAKI1 cells; outline: as §1
# [26] = system: RPMI-8226; assay: Growth inhibition of human RPMI8226 cells; outline: as §1
# [27] = system: K562; assay: Growth inhibition of human K562 cells; outline: as §1
# [28] = system: NCI-H460; assay: Growth inhibition of human NCI-H460 cells; outline: as §1
# [29] = system: UACC-257; assay: Growth inhibition of human UACC257 cells; outline: as §1
# [30] = system: COLO 205; assay: Growth inhibition of human COLO205 cells; details: for TGI: read-out: Log TGI (converted); outline: as §1
# [31] = system: RXF 393; assay: Growth inhibition of human RXF393 cells; outline: as §1
# [32] = system: MCF7; assay: Growth inhibition of human MCF7 cells; details: for TGI: read-out: Log TGI (converted); outline: as §1
# [33] = system: SK-MEL-2; assay: Growth inhibition of human SKMEL2 cells; outline: as §1
# [34] = Growth inhibition of human ADR-RES cells; outline: as §1
# [35] = system: OVCAR-5; assay: Growth inhibition of human OVCAR5 cells; outline: as §1
# [36] = system: UO-31; assay: Growth inhibition of human UO31 cells; outline: as §1
# [37] = system: Malme-3M; assay: Growth inhibition of human MALME3M cells; outline: as §1
# [38] = system: HCT-15; assay: Growth inhibition of human HCT15 cells; outline: as §1
# [39] = system: U-251; assay: Growth inhibition of human U251 cells; outline: as §1
# [40] = system: SF-295; assay: Growth inhibition of human SF295 cells; outline: as §1
structure (smiles),measurement,setting,value
COc1cc(NC(=O)c2ccc(C(F)(F)F)nc2Nc2ccc(Cl)cc2C)cc(OC)c1OC,GI50,[1],1.62 µM
same,GI50,[2],1.74 µM
same,GI50,[3],1.58 µM
same,GI50,[4],1.55 µM
same,GI50,[5],1.86 µM
same,GI50,[6],0.955 µM
same,GI50,[7],2.45 µM
same,GI50,[8],1.91 µM
same,TGI,[8],5.62 µM
same,GI50,[9],2.19 µM
same,GI50,[10],2.4 µM
COc1cc(NC(=O)c2ccc(C(F)(F)F)nc2Nc2cc(Cl)ccc2C)cc(OC)c1OC,GI50,[11],0.955 µM
same,GI50,[12],1.66 µM
same,TGI,[12],8.91 µM
same,GI50,[13],0.724 µM
same,TGI,[13],2.4 µM
same,GI50,[14],< 0.01 µM
same,TGI,[14],1.66 µM
same,GI50,[1],2.29 µM
same,TGI,[1],7.41 µM
same,GI50,[15],2.04 µM
same,GI50,[16],< 0.01 µM
same,TGI,[16],0.0417 µM
same,GI50,[2],0.0229 µM
same,LC50,[2],7.24 µM
same,TGI,[2],1.62 µM
same,GI50,[17],0.0186 µM
same,TGI,[17],0.302 µM
same,GI50,[18],2.51 µM
same,GI50,[19],1.78 µM
same,GI50,[3],< 0.01 µM
same,GI50,[5],1.2 µM
same,TGI,[5]; read-out: Log TGI (converted),5.37 µM
same,GI50,[20],1.17 µM
same,TGI,[20],10 µM
same,GI50,[21],1.07 µM
same,GI50,[6],0.407 µM
same,GI50,[22],1.74 µM
same,GI50,[7],2.14 µM
same,TGI,[7],9.55 µM
same,GI50,[8],< 0.01 µM
same,TGI,[8],5.37 µM
same,GI50,[23],2.75 µM
same,GI50,[9],2.19 µM
same,GI50,[24],2.34 µM
same,GI50,[25],2.4 µM
same,GI50,[26],0.457 µM
same,GI50,[27],0.676 µM
Cc1ccc(Cl)cc1Nc1nc(C(F)(F)F)ccc1C(=O)Nc1cccc(C(F)(F)F)c1,GI50,[28],2.82 µM
same,TGI,[28]; read-out: Log TGI (converted),10 µM
same,GI50,[12],2.29 µM
same,TGI,[12],9.55 µM
same,GI50,[14],2.19 µM
same,TGI,[14],8.71 µM
same,GI50,[1],1.78 µM
same,TGI,[1],6.31 µM
same,GI50,[15],1.74 µM
same,TGI,[15]; read-out: Log TGI (converted),5.5 µM
same,GI50,[16],2.75 µM
same,TGI,[16],10 µM
same,GI50,[18],2.4 µM
same,GI50,[3],2.82 µM
same,GI50,[5],2.09 µM
same,GI50,[20],2.19 µM
same,TGI,[20],4.47 µM
same,GI50,[29],2.95 µM
same,TGI,[29]; read-out: Log TGI (converted),8.32 µM
same,GI50,[30],1.74 µM
same,TGI,[30],3.39 µM
same,GI50,[6],1.7 µM
same,GI50,[7],2.24 µM
same,TGI,[7],8.91 µM
same,GI50,[8],1.78 µM
same,TGI,[8],4.47 µM
same,GI50,[31],2.69 µM
same,TGI,[31]; read-out: Log TGI (converted),7.94 µM
same,GI50,[24],2.95 µM
same,TGI,[24],8.51 µM
same,GI50,[32],2.51 µM
same,TGI,[32],9.55 µM
same,GI50,[33],2.45 µM
same,TGI,[33]; read-out: Log TGI (converted),6.61 µM
same,GI50,[34],2.14 µM
same,TGI,[34]; read-out: Log TGI (converted),7.59 µM
same,GI50,[26],2.34 µM
COc1cccc(NC(=O)c2ccc(C(F)(F)F)nc2Nc2ccc(Cl)cc2C)c1,GI50,[1],1.29 µM
same,TGI,[1],7.24 µM
same,GI50,[31],1.17 µM
same,GI50,[35],2.51 µM
same,GI50,[24],1.66 µM
same,GI50,[25],2.75 µM
same,GI50,[36],1.45 µM
same,TGI,[36]; read-out: Log TGI (converted),8.32 µM
Cc1cc(Cl)ccc1Nc1nc(C(F)(F)F)ccc1C(=O)Nc1cccc(C(F)(F)F)c1,GI50,[12],2.04 µM
same,TGI,[12],8.13 µM
same,GI50,[13],2.82 µM
same,TGI,[13],8.51 µM
same,GI50,[14],2.19 µM
same,TGI,[14],8.13 µM
same,GI50,[15],2.45 µM
same,GI50,[2],2.04 µM
same,TGI,[2],4.68 µM
same,GI50,[17],2.57 µM
same,TGI,[17],8.32 µM
same,GI50,[19],2.75 µM
same,TGI,[19]; read-out: Log TGI (converted),8.91 µM
same,GI50,[4],2.09 µM
same,GI50,[20],2.82 µM
same,TGI,[20],9.33 µM
same,GI50,[30],2.51 µM
same,TGI,[30],6.17 µM
same,GI50,[37],2 µM
same,TGI,[37]; read-out: Log TGI (converted),9.12 µM
same,GI50,[38],2.57 µM
same,TGI,[38]; read-out: Log TGI (converted),7.41 µM
same,GI50,[23],1.86 µM
same,GI50,[24],2.82 µM
same,TGI,[24],7.41 µM
same,GI50,[39],3.02 µM
same,TGI,[39]; read-out: Log TGI (converted),9.77 µM
same,GI50,[32],2.29 µM
same,TGI,[32],7.76 µM
Cc1ccc(Cl)cc1Nc1nc(C(F)(F)F)ccc1C(=O)Oc1ccc(Cl)cc1,GI50,[14],1.91 µM
same,GI50,[10],2.57 µM
same,TGI,[10]; read-out: Log TGI (converted),8.91 µM
COc1ccc(NC(=O)c2ccc(C(F)(F)F)nc2Nc2ccc(Cl)cc2C)cc1Cl,GI50,[12],1.66 µM
same,TGI,[12],6.76 µM
same,GI50,[40],2.34 µM
same,GI50,[16],1.55 µM
same,TGI,[16],4.9 µM
same,GI50,[2],2.4 µM
same,TGI,[2],5.37 µM
same,GI50,[17],1.7 µM
same,TGI,[17],6.46 µM
same,GI50,[32],2.4 µM
same,GI50,[26],2.09 µM
same,TGI,[26]; read-out: Log TGI (converted),4.9 µM
same,GI50,[27],2.4 µM
